HGIII-sPLA2 inh = human group III sPLA2 inhibitors, primary screen, biochemical, QFRET, BODIPY PC-A2 liposome substrate | QFRET BODIPY PC-A2 liposome hydrolysis, fluorescence | 0.56% of 370,000 active | Group 3 secretory phospholipase A2 (Homo sapiens), Q9NZ20 | inhibition, % at 12.2 µM;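 active = inhibition above mean plus 3 SD of compounds lying within the high and low control bounds, cut at about 19% in these data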;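 also: 0% = median of test compound wells and 100% = no enzyme DMSO wells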
PLCb3 inh = human PLC-beta3 inhibitors, primary screen, biochemical, fluorescence. inhibition, % at 12.2 µM. Purified PLC-beta3, fluorogenic substrate. 1-phosphatidylinositol 4,5-bisphosphate phosphodiesterase beta-3 (Homo sapiens), Q01970. 0.18% of 370,000 active; in the data active = inhibition above about 11%;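 also: 0% = median of compound wells on plate and 100% = full blocker control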
PLCg1 inh = PLC-gamma1 enzyme inhibitors, primary screen, biochemical, fluorescence, purified enzyme | 1-phosphatidylinositol 4,5-bisphosphate phosphodiesterase gamma-1 (Homo sapiens), P19174 | AID 720700, 2013 | 0.84% of 370,000 active | inhibition, % at 12.2 µM | fluorogenic substrate
Tb MetRS inh = T. brucei MetRS inhibitors, primary screen, biochemical, luminescence; AID 624268, 2012; purified T. brucei MetRS, ATP depletion, Kinase-Glo luminescence; inhibition, % at 11.9 µM; 0.4% of 360,000 active;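 active = inhibition above a per-plate cutoff of the control wells' mean inhibition plus 3 SD, cut at about 5.5% in these data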;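 also: 0% = DMSO wells median and 100% = median of wells with control inhibitor compound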
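Dosing: 11.9 µM single point; system: parasite MetRS enzyme; technique: luminescence of leftover ATP; times: 15 min enzyme-compound preincubation, 2 h reaction, 10 min detection, 25 °C; replicates: each compound tested once; read-out basis: percent inhibition relative to median high and low control wells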
DAGLB inhibitor = DAGLB lipase inhibitors, primary screen, biochemical, fluorescence, HTS; HEK293T DAGLB membrane lysate, EnzChek fluorogenic substrate; 0.059% of 340,000 active; inhibition, % at 5.17 µM; in the data active = inhibition above about 34%;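 also: 0% = enzyme with vehicle and 100% = wells lacking enzyme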
Target sequence (Q8NCG7 whole entry, looked up): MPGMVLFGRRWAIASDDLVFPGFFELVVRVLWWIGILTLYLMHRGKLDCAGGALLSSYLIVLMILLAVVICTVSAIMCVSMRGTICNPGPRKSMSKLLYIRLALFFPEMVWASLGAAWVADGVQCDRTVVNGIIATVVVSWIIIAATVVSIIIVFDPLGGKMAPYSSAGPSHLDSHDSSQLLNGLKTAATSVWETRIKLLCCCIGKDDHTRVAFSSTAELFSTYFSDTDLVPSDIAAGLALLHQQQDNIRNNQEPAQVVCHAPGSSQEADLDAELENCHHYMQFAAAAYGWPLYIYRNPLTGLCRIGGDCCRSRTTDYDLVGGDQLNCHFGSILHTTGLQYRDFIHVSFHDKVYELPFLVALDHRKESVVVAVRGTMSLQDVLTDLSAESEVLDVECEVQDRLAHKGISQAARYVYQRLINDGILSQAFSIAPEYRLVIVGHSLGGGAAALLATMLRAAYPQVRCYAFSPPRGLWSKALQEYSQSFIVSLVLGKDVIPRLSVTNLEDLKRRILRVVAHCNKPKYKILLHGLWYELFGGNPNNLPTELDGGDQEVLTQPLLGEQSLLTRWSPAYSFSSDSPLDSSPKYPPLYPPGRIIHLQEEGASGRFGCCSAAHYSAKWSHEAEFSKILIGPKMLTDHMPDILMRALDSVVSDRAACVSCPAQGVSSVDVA
PLCg1 ctr = PLC-gamma1 enzyme inhibitors, counter-screen for PLC-beta3 inhibitor project, biochemical, fluorescence | shares compounds with PLCg1 inh | purified PLC-gamma1, fluorogenic substrate | inhibition, % at 12.3 µM | 3.1% of 3,300 active | AID 743258, 2014
PLCbeta3 conf = PLC-beta3 inhibitor confirmation, biochemical, fluorescence, purified enzyme; fluorogenic substrate fluorescence; 1% of 3,300 active; shares compounds with PLCg1 inh; inhibition, % at 12.3 µM; in the data active = inhibition above about 11%
* hit, by the source's call. An excerpt weighted towards active compounds, which were near 1.9% of everything screened. Rule as the data show it, unless noted: active = inhibition above about 9.5%; inactive = the rest.

Results for CCOC(=O)c1csc(-c2sccc2Br)n1 ?
HGIII-sPLA2 inh: 4; PLCb3 inh: 1; PLCg1 inh: 14*; Tb MetRS inh: 0; DAGLB inhibitor: -6; PLCg1 ctr: -4; PLCbeta3 conf: -4

Results for Cc1ccccc1-c1nnn(Cc2ccc(F)cc2Cl)n1 ?
HGIII-sPLA2 inh: 8; PLCb3 inh: 2; PLCg1 inh: 11*; Tb MetRS inh: 1; DAGLB inhibitor: -14; PLCg1 ctr: -9; PLCbeta3 conf: -7

Results for Cc1cc(NS(=O)(=O)c2ccc(NC(=O)CSc3nnc(-c4ccncc4)n3Cc3ccco3)cc2)nc(C)n1 ?
HGIII-sPLA2 inh: 1; PLCb3 inh: -12; PLCg1 inh: -4

What do the screens show for `Nc1nn(-c2ccccc2)c(N)c1N=Nc1cccc(F)c1`?
HGIII-sPLA2 inh: 12; PLCb3 inh: -5; PLCg1 inh: 3; Tb MetRS inh: 0

Results for O=C(O)c1cc([N+](=O)[O-])ccc1-c1ccc([N+](=O)[O-])cc1C(=O)O ?
HGIII-sPLA2 inh: 8; PLCb3 inh: 12*; PLCg1 inh: 20*; Tb MetRS inh: 1; DAGLB inhibitor: -3; PLCg1 ctr: 4; PLCbeta3 conf: 2

Results for Cc1ccc2nc(SCC(=O)NCc3cccs3)[nH]c2c1 ?
HGIII-sPLA2 inh: -2; PLCb3 inh: -6; PLCg1 inh: -3; Tb MetRS inh: 3; DAGLB inhibitor: -1

How did CC1(C(=O)Nc2ccc(Cl)c(Cl)c2)CCN1C(=O)C1CCCCC1 (stereo not given) do in these assays?
HGIII-sPLA2 inh: 2; PLCb3 inh: 4; PLCg1 inh: 16*; Tb MetRS inh: 0; PLCg1 ctr: -5; PLCbeta3 conf: -3

What do the screens show for `S=C(NCCSCc1c(Cl)cccc1Cl)Nc1ccccc1`?
HGIII-sPLA2 inh: -23; PLCb3 inh: -2; PLCg1 inh: 0; Tb MetRS inh: 0; DAGLB inhibitor: -4

How did CCN(CC)c1cc(Cl)c2nonc2c1N do in these assays?
HGIII-sPLA2 inh: -1; PLCb3 inh: -11; PLCg1 inh: -6; Tb MetRS inh: 0; DAGLB inhibitor: 15

How did O=C(CCc1nc2ccccc2s1)OCc1ccccc1 do in these assays?
HGIII-sPLA2 inh: -11; PLCb3 inh: 11*; PLCg1 inh: 3; Tb MetRS inh: 0; DAGLB inhibitor: -13; PLCg1 ctr: -7; PLCbeta3 conf: -3

What do the screens show for `N#Cc1ccc(C(=O)Oc2coc(CSc3ncccn3)cc2=O)cc1`?
HGIII-sPLA2 inh: 6; PLCb3 inh: 4; PLCg1 inh: 0

How did COc1ccc(Cn2cc(F)c(=O)n(C)c2=O)cc1[N+](=O)[O-] do in these assays?
HGIII-sPLA2 inh: -5; PLCb3 inh: -6; PLCg1 inh: 4; Tb MetRS inh: 1; DAGLB inhibitor: -2

What do the screens show for `O=C1S/C(=C\c2ccc(O)c([N+](=O)[O-])c2)C(=O)N1Cc1cccc([N+](=O)[O-])c1`?
HGIII-sPLA2 inh: -11; PLCb3 inh: 2; PLCg1 inh: -2; Tb MetRS inh: -2

How did CC(=O)c1c(C)nc2ccc([N+](=O)[O-])cc2c1-c1ccccc1 do in these assays?
HGIII-sPLA2 inh: 10; PLCb3 inh: 5; PLCg1 inh: 14*; Tb MetRS inh: 0; DAGLB inhibitor: -1; PLCg1 ctr: 0; PLCbeta3 conf: 2

How did C=CCN1[C@H](CC(C)C)COc2cc(F)ccc2S1(=O)=O do in these assays?
HGIII-sPLA2 inh: 11; PLCb3 inh: -3; PLCg1 inh: 4

How did CC1(C)O[C@@H]2[C@H](O1)[C@@H](CO)O[C@H]2n1cc(Br)c(=O)[nH]c1=O do in these assays?
HGIII-sPLA2 inh: 12; PLCb3 inh: 10; PLCg1 inh: 14*; Tb MetRS inh: 0; DAGLB inhibitor: -2; PLCg1 ctr: 1; PLCbeta3 conf: -6

How did CCN1CCN(C2=C(NS(=O)(=O)c3ccc(NC(C)=O)cc3)C(=O)c3ccccc3C2=O)CC1 do in these assays?
HGIII-sPLA2 inh: 7; PLCb3 inh: -10; PLCg1 inh: -2; Tb MetRS inh: 0; DAGLB inhibitor: 1

How did CC(C)(C)NC(=O)[C@@H](c1cccnc1)N(C(=O)c1ccco1)c1ccc(C(C)(C)C)cc1 do in these assays?
HGIII-sPLA2 inh: 1; PLCb3 inh: 0; PLCg1 inh: 2

Results for OC(c1ccc(Cl)c(Cl)c1)c1ncc(-c2cccc(F)c2)[nH]1 (stereo not given) ?
HGIII-sPLA2 inh: -8; PLCb3 inh: -4; PLCg1 inh: 1; Tb MetRS inh: 1

How did Cc1nn(C)cc1CN(C)C(=O)CCc1nnc(CCC2CCCCC2)o1 do in these assays?
HGIII-sPLA2 inh: 14; PLCb3 inh: -2; PLCg1 inh: 11*; Tb MetRS inh: 0; DAGLB inhibitor: -1; PLCg1 ctr: -5; PLCbeta3 conf: 0

Results for O=C(c1ccccc1NS(=O)(=O)c1ccc(Br)s1)N1CCCC1 ?
HGIII-sPLA2 inh: 4; PLCb3 inh: 11*; PLCg1 inh: 9; Tb MetRS inh: 0; DAGLB inhibitor: 1; PLCg1 ctr: -5; PLCbeta3 conf: -2

How did COc1cc2cc(-c3ccc(O)cc3O)nc(C)c2cc1OC do in these assays?
HGIII-sPLA2 inh: -30; PLCb3 inh: -6; PLCg1 inh: 13*; Tb MetRS inh: -1; DAGLB inhibitor: 1; PLCg1 ctr: -4; PLCbeta3 conf: 0

Results for O=C(NCCc1csc(-c2cccnc2)n1)c1ccc(Cl)cc1 ?
HGIII-sPLA2 inh: -1; PLCb3 inh: 4; PLCg1 inh: 13*; Tb MetRS inh: 1; DAGLB inhibitor: 1; PLCg1 ctr: -1; PLCbeta3 conf: 3

What do the screens show for `Cc1ccc(S(=O)(=O)N2CCC(=O)N(C(COCc3cccc(C)c3)C(C)C)CC2)cc1` (stereo not given)?
HGIII-sPLA2 inh: -8; PLCb3 inh: 2; PLCg1 inh: 11*; Tb MetRS inh: 0; DAGLB inhibitor: -9; PLCg1 ctr: 2; PLCbeta3 conf: 2

How did Cc1cc(Nc2ccc(Cl)cc2)n(-c2cccc(Cl)c2)n1 do in these assays?
HGIII-sPLA2 inh: 2; PLCb3 inh: 2; PLCg1 inh: 12*; Tb MetRS inh: -1; DAGLB inhibitor: -8; PLCg1 ctr: -7; PLCbeta3 conf: -6

How did CN(NS(=O)(=O)c1ccccc1)C(=O)c1ccccc1 do in these assays?
HGIII-sPLA2 inh: 1; PLCb3 inh: 5; PLCg1 inh: 12*; Tb MetRS inh: 0; DAGLB inhibitor: 2; PLCg1 ctr: 1; PLCbeta3 conf: 2

Results for CC(/C=N\NC(=O)CSc1nnc(-c2ccc(Br)cc2)n1-c1ccccc1)=C\c1ccco1 ?
HGIII-sPLA2 inh: -5; PLCb3 inh: -14; PLCg1 inh: -8
